# The entries come from a sample that favours hits as a whole.
# TLR9-MyD88 block: TLR9-MyD88 interaction inhibition. Q9NR96+Q99836. CHO BLA complementation TLR9-MyD88, CCF4 FRET ratio. 340,000 compounds, 0.21% hits. inhibition, % at 4.98 µM;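 active = inhibition above the mean over all tested compounds plus 3 SD, cut at about 21% in these data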;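 also: 0% = DMSO only wells and 100% = clavulanate BLA inhibitor control wells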
# UPR XBP1 act: adaptive UPR (XBP1) activation; 330,000 compounds, 0.33% hits; activation, % at 20 µM; CHO-XBP1 luciferase reporter, IRE1-XBP1 UPR activation, luminescence; percent of tunicamycin response, DMSO as zero; AID 463104;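 active = versus positive control, 20 µM dose yields 30% or more activation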;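 also: 100% = tunicamycin at 10 µg/mL and 0% = DMSO only wells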
#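 Material: CHO-XBP1 cells stably carrying IRE1-XBP1-driven luciferase reporter / Amount: 1000 cells per well / Compound: 20 µM, 1% DMSO / Times: 6 h treatment, 37 °C / Detection: luciferase luminescence / Measure: % activation of reporter signal versus tunicamycin and DMSO controls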
# CHOP inhibitor: CHOP inhibition in unfolded protein response; AID 2732; inhibition, % at 10 µM; CHO-K1 CHOP-promoter luciferase, tunicamycin-induced, 15-18 h; 220,000 compounds, 3.8% hits;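 active = compounds that reduced the stress-induced luciferase reporter signal by more than about 70% of percent inhibition, limit read from the data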;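 also: 0% = tunicamycin plus vehicle and 100% = wells without tunicamycin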
# NOD2-RIPK2 inh: inhibitors of human NOD2-RIPK2 interaction | O43353 | CHO BLA complementation NOD2-RIPK2, CCF4 ratio | inhibition, % at 4.98 µM | 360,000 compounds, 0.38% hits; in the data active = inhibition above about 21%;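 also: 0% = vehicle only and 100% = reference blocker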
# UPR CHOP act: activators of apoptotic arm of unfolded protein response (CHOP); AID 449763; 330,000 compounds, 0.34% hits; CHO-CHOP luciferase reporter, UPR activation, luminescence; percent of tunicamycin response over DMSO baseline; activation, % at 10 µM;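 active = at 10 µM dose, activation of 40% or more, normalized to positive control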;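 also: 100% = tunicamycin at 10 µg/mL and 0% = DMSO alone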
#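 Evaluation: % reporter activation, DMSO baseline versus tunicamycin full activation; System: CHO-CHOP luciferase reporter cell line; Input: 500 cells/well; Incubation: 6 h compound treatment, 37 °C; Measured by: Steady-Glo luciferase luminescence; Dosing: one dose, 10 µM in 0.5% DMSO; Buffer or medium: F12 medium, 10% FBS; Benchmarks: positive tunicamycin 10 µg/mL, negative DMSO alone.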
# TLR4-MyD88 BLA: inhibitors of human TLR4-MyD88 binding; HeLa CL3-4 TLR4/MyD88 BLA complementation, FRET ratio; inhibition, % at 8.4 µM; 200,000 compounds, 0.18% hits; in the data active = inhibition above about 25%;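 also: 0% = vehicle and 100% = reference inhibitor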
# NOD2-RIPK2 conf: NOD2-RIPK2 interaction inhibition confirmed | inhibition, % at 4.98 µM | shares compounds with NOD2-RIPK2 inh | AID 624370 | CHO cells, NOD2-RIPK2 BLA complementation, CCF4 FRET | 1,200 compounds, 70% hits;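 active = mean inhibition across replicates above a set limit taken from the earlier primary screen, cut at about 21% in these data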;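 also: 0% = DMSO-only wells and the high end = clavulanate BLA-blocked wells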
# BLA counter: counter-screen for NOD2-RIPK2 interaction inhibitors: BLA reporter | CHO BLA reporter, CCF4 FRET ratio, counterscreen | AID 624371 | inhibition, % at 4.98 µM | shares compounds with NOD2-RIPK2 inh | 1,200 compounds, 57% hits;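 active = mean inhibition above the low-control mean inhibition plus three low-control SD, cut at about 11% in these data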;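 also: 0% = DMSO only wells and 100% = clavulanate high control wells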
# Starred values were filed as active, the others as inactive; · = no result given.
SMILES,TLR9-MyD88 block,UPR XBP1 act,CHOP inhibitor,NOD2-RIPK2 inh,UPR CHOP act,TLR4-MyD88 BLA,NOD2-RIPK2 conf,BLA counter
COc1nc(Cl)cn(-c2ccc(C)cc2)c1=O,4.8,-1.5,-3.1,4.0,2.8,-7.5,·,·
O=C1c2ccccc2C(=O)N1OS(=O)(=O)c1ccc(F)cc1,-3.3,·,·,-6.2,·,·,·,·
Cc1ccnc(NC(=O)CCC(=O)N(CC(=O)NCc2ccccc2)c2ccc3c(c2)OCO3)c1,-2.6,-0.4,23.0,32.2*,2.6,2.0,-5.8,-4.8
CCOC(=O)c1cc(CC)sc1NC(=O)c1ccc(N2C(=O)CCC2=O)cc1,-8.7,1.6,-1.1,-4.2,0.8,-12.1,·,·
O=C(NCc1ccco1)C(=O)c1c[nH]c2ccccc12,1.2,3.5,-8.1,31.6*,4.6,8.3,-1.8,-3.8
O=C(N/N=C/c1c(O)n(-c2ccccc2Cl)c(=O)c2ccccc12)C1COc2ccccc2O1 (configuration not stated),14.1,0.4,37.4,22.6*,3.0,10.2,26.1*,39.3*
N#Cc1ccc(C(C(=O)NCc2ccccc2)n2c(=O)c(-c3cc4ccccc4[nH]3)nc3ccccc32)cc1 (configuration not stated),·,·,·,57.8*,·,·,54.0*,72.0*
CC1(C(=O)Nc2ccc3c(c2)OCCO3)CN(S(C)(=O)=O)CC(=O)N1Cc1cccs1 (configuration not stated),·,·,·,-9.3,·,·,·,·
CNc1ncnc2c1ncn2[C@H]1CN(CCOC)C[C@@H](CO)O1,·,·,·,-8.8,·,·,·,·
CCOC(=O)C1=C(C)Nc2sc(C(=O)c3ccc(C)cc3)c(N)c2C1c1ccc(C(=O)OC)cc1 (configuration not stated),17.9,-1.0,16.3,41.5*,1.5,13.5,8.8,17.0*
CCN1C/C(=C/c2ccc(N3CCOCC3)cc2)C(=O)/C(=C/c2ccc(N3CCOCC3)cc2)C1,7.6,·,39.3,22.8*,·,19.7,38.7*,34.1*
Cc1ccc(-c2csc3nc(C)n(-n4c(C)ccc4C)c(=O)c23)o1,-9.3,-4.0,64.5,49.3*,0.5,7.7,0.5,-1.4
COC(=O)c1cccc(Cn2c(Cl)c(/C=N/Nc3ccccc3C)sc2=O)c1,7.0,·,9.0,38.5*,·,-2.5,5.5,-0.2
CCOc1c(Br)cc(Br)cc1/C=C1\SC(N)=NC1=O,4.4,-1.9,·,32.2*,1.7,·,2.7,-3.5
O=C(CCc1ccccc1)NC(=S)Nc1cccc(C(=O)O)c1,5.1,-10.3,·,-2.6,-4.5,·,·,·
Cc1ccc(S(=O)(=O)N2[C@H](CC(=O)OCc3ccccc3)OC[C@@H]2C)cc1,·,·,·,-0.8,·,·,·,·
COc1ccccc1NC(=O)N(C)C[C@@H]1OCc2cnnn2CCCC(=O)N([C@@H](C)CO)C[C@@H]1C,-9.7,·,·,0.8,·,·,·,·
O=C(Nc1cccc([N+](=O)[O-])c1)c1ccc(-c2ccccc2)cc1,4.2,7.0,49.1,34.0*,8.2,16.5,6.5,2.9
COc1ccc(C)cc1S(=O)(=O)NCc1ccccn1,-11.2,·,·,-3.8,·,·,·,·
CS(=O)(=O)c1ccc(C(=O)OCC(=O)N2CCN(CCC3CCCCC3)CC2)cc1[N+](=O)[O-],·,·,·,55.0*,·,·,57.6*,8.6
O=C(Nc1ccc2ccccc2c1)C(c1ccccc1)n1c(=O)c(-c2cc3ccccc3[nH]2)nc2ccccc21 (configuration not stated),·,·,·,46.8*,·,·,41.6*,66.2*
N#CC1=C(SCC(=O)NC2CC2)NC(=O)C(C#N)C12CCCCC2 (configuration not stated),-3.8,-1.7,-11.1,6.0,0.5,-3.6,·,·
COc1ccc([N+](=O)[O-])c(S(=O)(=O)c2ccc(Cl)cc2)n1,-3.3,-8.7,23.8,21.5*,-5.4,·,47.9*,-11.3
CNc1cncc(-c2cccc(OC)c2F)n1,·,·,·,-2.0,·,·,·,·
Cc1onc(-c2ccccc2)c1C(=O)Nc1nnc(COc2ccc(Cl)cc2)s1,-1.2,-6.8,88.7*,35.6*,7.1,-5.9,3.0,1.9
SMILES,TLR9-MyD88 block,UPR XBP1 act,CHOP inhibitor,NOD2-RIPK2 inh,UPR CHOP act,TLR4-MyD88 BLA,NOD2-RIPK2 conf,BLA counter
CCCCc1nc(N2CCOCC2)c(C#N)c2c1COC(C)(C)C2,-4.1,-0.5,0.6,3.2,0.3,-7.7,·,·
O=C(Nc1ccc2c(c1)CCC2)c1ccc(F)cc1,-9.9,-3.2,41.9,-1.2,3.8,-0.2,·,·
O=S(=O)(/N=S1\CC=CCN1S(=O)(=O)c1ccccc1)c1ccccc1 (configuration not stated),10.8,·,·,25.2*,·,·,-10.4,-17.1
O=C(NC1CCCCC1)c1cnn2c(C(F)(F)F)cc(-c3ccco3)nc12,-3.3,1.1,38.9,24.2*,-0.3,-9.4,12.2,3.2
CC1(C(=O)NS(=O)(=O)c2cccc(OC(F)F)c2)CCN1C(=O)CC(c1ccccc1)c1ccccc1 (configuration not stated),·,·,·,3.3,·,·,·,·
N#CC(C#N)=C1C=CC=CN1/C(=C\c1ccco1)C(=O)c1ccc(Cl)cc1,19.5,·,110.7*,93.6*,·,-9.4,91.1*,17.2*
COC(=O)c1ccc(N2C(c3cc(OC)cc(OC)c3)=Cc3ccc(-c4ccc(C(N)=O)cc4)cc3C2CC(=O)C2CC2)cc1 (configuration not stated),·,·,·,34.4*,·,·,35.7*,58.5*
CCCC(=O)N(C1CC(C)C(C#N)(C#N)C1(C#N)C#N)N(C)C (configuration not stated),-0.4,-9.9,-80.3,57.3*,-7.2,·,91.6*,13.6*
Cc1ccc(/C(C#N)=C\c2ccc(N3CCOCC3)o2)cc1,14.8,1.2,-53.8,41.8*,6.4,12.3,31.9*,26.9*
COc1cc(C(O)c2nc(-c3cccc(F)c3)cs2)ccc1F (configuration not stated),·,·,·,2.2,·,·,·,·
O=C(CCN1C(=O)C2C3C=CC(C3)C2C1=O)Nc1ccc2c(c1)OCO2 (configuration not stated),-7.5,-3.9,-32.9,-3.8,2.6,6.5,·,·
COc1ccc(C(O)c2nc(-c3cccc4cccnc34)cs2)cc1 (configuration not stated),·,·,·,1.4,·,·,·,·
